Experimental data reported in ChEMBL document CHEMBL4184197 (Bioorg Med Chem, 2018).

What was measured:
[1] = target: Type-1 angiotensin II receptor (Homo sapiens) (UniProt P30556); assay: Binding affinity to recombinant human AT1 receptor at 10 uM after 120 mins by scintillation counting analysis relative to control
[2] = target: Tumor necrosis factor receptor superfamily member 1A (Homo sapiens) (UniProt P19438); assay: Binding affinity to recombinant human TNFalpha receptor at 10 uM after 120 mins by scintillation counting analysis relative to control
[3] = target: Nitric oxide synthase, inducible (Mus musculus) (UniProt P29477); assay: Binding affinity to recombinant mouse iNOS at 10 uM after 120 mins by spectrophotometric analysis relative to control
[4] = target: D(1A) dopamine receptor (Homo sapiens) (UniProt P21728); assay: Binding affinity to recombinant human dopamine receptor D1 at 10 uM after 60 mins by scintillation counting analysis relative to control
Homo sapiens [5] = organism: Homo sapiens; assay: Binding affinity to elastase (unknown origin) at 10 uM relative to control
[6] = target: Gastrin/cholecystokinin type B receptor (Homo sapiens) (UniProt P32239); assay: Binding affinity to recombinant human CCK2 at 10 uM after 60 mins by scintillation counting analysis relative to control
Tryptase (Homo sapiens) = Tryptase (Homo sapiens) (UniProt Q9BZJ3+Q15661+Q9NRR2); assay: Binding affinity to human tryptase at 10 uM after 8 mins by spectrophotometric analysis relative to control; assay type: protein assay
[7] = target: Adenosine receptor A2a (Homo sapiens) (UniProt P29274); assay: Binding affinity to recombinant human A2A receptor at 10 uM after 120 mins by scintillation counting analysis relative to control
[8] = target: Calcitonin gene-related peptide type 1 receptor (Homo sapiens) (UniProt Q16602); assay: Binding affinity to recombinant human CGRP at 10 uM after 90 mins by scintillation counting analysis relative to control
[9] = target: Secretory phospholipase A2 receptor (Homo sapiens) (UniProt Q13018); assay: Binding affinity to recombinant human sPLA2 receptor at 10 uM after 20 mins by spectrophotometric analysis relative to control
Caspase-8 (Homo sapiens) = Caspase-8 (Homo sapiens) (UniProt Q14790); assay: Binding affinity to recombinant human caspase 8 at 10 uM after 45 mins by fluorescence assay relative to control
[10] = target: Histamine H2 receptor (Homo sapiens) (UniProt P25021); assay: Binding affinity to recombinant human histamine H2 receptor at 10 uM after 120 mins by scintillation counting analysis relative to control
L-type calcium channel = L-type calcium channel (Homo sapiens, UniProt O60840+Q01668+Q13698+Q13936); assay: Binding affinity to L-type calcium channel (unknown origin) at 10 uM relative to control; assay type: protein assay; details: read-out: Activity
[11] = target: Matrix metalloproteinase-9 (Homo sapiens) (UniProt P14780); assay: Binding affinity to human MMP9 at 10 uM after 90 mins by fluorescence assay relative to control
[12] = target: Voltage-gated inwardly rectifying potassium channel KCNH2 (Homo sapiens, UniProt Q12809); assay: Displacement of [3H]-astemizole from human ERG up to 10 uM
Method in brief: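 hERG channel binding assay run by a contract lab; compound tested up to 10 μM.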

[13] = target: Stromelysin-1 (Homo sapiens) (UniProt P08254); assay: Binding affinity to human MMP3 at 10 uM after 30 mins by fluorescence assay relative to control
[14] = target: Peroxisome proliferator-activated receptor gamma (Homo sapiens) (UniProt P37231); assay: Binding affinity to recombinant human PPARgamma receptor at 10 uM after 120 mins by scintillation counting analysis relative to control
[15] = target: Substance-K receptor (Homo sapiens) (UniProt P21452); assay: Binding affinity to recombinant human NK2 receptor at 10 uM after 60 mins by scintillation counting analysis relative to control
[16] = target: Type-2 angiotensin II receptor (Homo sapiens) (UniProt P50052); assay: Binding affinity to recombinant human AT2 receptor at 10 uM after 240 mins by scintillation counting analysis relative to control
[17] = target: Histone deacetylase 11 (Homo sapiens) (UniProt Q96DB2); assay: Binding affinity to recombinant human HDAC11 at 10 uM after 30 mins by fluorescence analysis relative to control
[18] = target: Muscarinic acetylcholine receptor M1 (Homo sapiens) (UniProt P11229); assay: Binding affinity to recombinant human muscarinic M1 receptor at 10 uM after 60 mins by scintillation counting analysis relative to control
[19] = target: Neprilysin (Homo sapiens) (UniProt P08473); assay: Binding affinity to neutral endopeptidase (unknown origin) at 10 uM by relative to control
[20] = target: Acetylcholinesterase (Homo sapiens) (UniProt P22303); assay: Binding affinity to recombinant human acetylcholinesterase at 10 uM after 30 mins by spectrophotometric analysis relative to control
[21] = target: Cannabinoid receptor 1 (Homo sapiens) (UniProt P21554); assay: Binding affinity to recombinant human CB1 at 10 uM after 120 mins by scintillation counting analysis relative to control
[22] = target: Histamine H1 receptor (Homo sapiens) (UniProt P35367); assay: Binding affinity to recombinant human histamine H1 receptor at 10 uM after 60 mins by scintillation counting analysis relative to control
[23] = target: cGMP-dependent 3',5'-cyclic phosphodiesterase (Homo sapiens) (UniProt O00408); assay: Binding affinity to recombinant human PDE2A1 at 10 uM after 20 mins by scintillation counting analysis relative to control
[24] = target: Sodium-dependent dopamine transporter (Homo sapiens) (UniProt Q01959); assay: Binding affinity to dopamine transporter (unknown origin) at 10 uM relative to control
Salmonella typhimurium = assay: Mutagenicity in Salmonella typhimurium TA1535 in absence of rat liver S9 fraction by Ames test; assay type: toxicity, organism-based; details: salmonella enterica subsp. enterica serovar typhimurium
[25] = target: 5-hydroxytryptamine receptor 6 (Homo sapiens) (UniProt P50406); assay: Binding affinity to recombinant human 5-HT6 receptor at 10 uM after 120 mins by scintillation counting analysis relative to control
[26] = target: Adrenergic receptor alpha-2 (Homo sapiens) (UniProt P08913+P18825+P18089); assay: Binding affinity to alpha2 receptor (unknown origin) at 10 uM relative to control; assay type: protein assay
[27] = target: Angiotensin-converting enzyme (Homo sapiens) (UniProt P12821); assay: Binding affinity to ACE (unknown origin) at 10 uM relative to control
[28] = target: Muscarinic acetylcholine receptor M2 (Homo sapiens) (UniProt P08172); assay: Binding affinity to muscarinic M2 receptor (unknown origin)
Homo sapiens [29] = organism: Homo sapiens; assay: Binding affinity to P2X receptor (unknown origin) at 10 uM relative to control
[30] = target: Histone deacetylase 4 (Homo sapiens) (UniProt P56524); assay: Binding affinity to recombinant human HDAC4 at 10 uM after 30 mins by fluorescence analysis relative to control
[31] = target: Centromere-associated protein E (Homo sapiens) (UniProt Q02224); assay: Binding affinity to recombinant human CENPE at 10 uM after 30 mins by spectrophotometric analysis relative to control
[32] = target: Glucocorticoid receptor (Homo sapiens) (UniProt P04150); assay: Binding affinity to human GR at 10 uM after 360 mins by scintillation counting analysis relative to control

Sequence of Voltage-gated inwardly rectifying potassium channel KCNH2 (Q12809 whole entry): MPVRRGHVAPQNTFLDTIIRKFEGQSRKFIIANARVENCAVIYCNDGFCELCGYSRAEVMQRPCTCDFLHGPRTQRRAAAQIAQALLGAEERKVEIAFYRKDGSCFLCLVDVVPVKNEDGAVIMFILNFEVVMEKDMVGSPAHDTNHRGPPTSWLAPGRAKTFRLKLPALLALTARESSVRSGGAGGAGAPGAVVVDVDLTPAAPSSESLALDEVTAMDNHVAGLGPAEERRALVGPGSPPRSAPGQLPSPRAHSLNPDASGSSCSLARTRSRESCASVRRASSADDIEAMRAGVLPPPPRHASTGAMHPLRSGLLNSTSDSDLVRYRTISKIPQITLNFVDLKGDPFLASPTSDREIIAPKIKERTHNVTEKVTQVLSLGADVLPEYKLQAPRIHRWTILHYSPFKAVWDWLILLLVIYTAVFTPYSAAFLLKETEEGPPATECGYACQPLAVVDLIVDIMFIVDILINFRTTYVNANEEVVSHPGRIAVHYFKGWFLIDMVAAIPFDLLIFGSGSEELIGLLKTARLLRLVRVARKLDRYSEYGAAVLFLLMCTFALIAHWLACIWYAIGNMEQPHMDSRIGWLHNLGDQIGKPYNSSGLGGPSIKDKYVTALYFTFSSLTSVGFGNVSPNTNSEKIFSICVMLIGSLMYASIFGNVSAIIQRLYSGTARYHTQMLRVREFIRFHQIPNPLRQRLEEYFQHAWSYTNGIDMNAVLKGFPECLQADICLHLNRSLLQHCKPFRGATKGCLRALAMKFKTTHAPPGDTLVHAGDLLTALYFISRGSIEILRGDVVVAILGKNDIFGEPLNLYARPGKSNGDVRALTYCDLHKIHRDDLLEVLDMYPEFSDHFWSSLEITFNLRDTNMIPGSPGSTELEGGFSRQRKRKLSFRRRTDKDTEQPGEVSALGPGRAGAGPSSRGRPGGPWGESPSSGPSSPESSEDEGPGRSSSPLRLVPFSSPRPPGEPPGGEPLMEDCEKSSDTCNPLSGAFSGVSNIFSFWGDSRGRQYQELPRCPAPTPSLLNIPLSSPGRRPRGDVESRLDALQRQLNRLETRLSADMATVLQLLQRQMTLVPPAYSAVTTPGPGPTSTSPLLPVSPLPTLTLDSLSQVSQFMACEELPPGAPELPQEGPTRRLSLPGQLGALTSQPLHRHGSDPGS
Sequence of Peroxisome proliferator-activated receptor gamma (Homo sapiens) (P37231 whole entry): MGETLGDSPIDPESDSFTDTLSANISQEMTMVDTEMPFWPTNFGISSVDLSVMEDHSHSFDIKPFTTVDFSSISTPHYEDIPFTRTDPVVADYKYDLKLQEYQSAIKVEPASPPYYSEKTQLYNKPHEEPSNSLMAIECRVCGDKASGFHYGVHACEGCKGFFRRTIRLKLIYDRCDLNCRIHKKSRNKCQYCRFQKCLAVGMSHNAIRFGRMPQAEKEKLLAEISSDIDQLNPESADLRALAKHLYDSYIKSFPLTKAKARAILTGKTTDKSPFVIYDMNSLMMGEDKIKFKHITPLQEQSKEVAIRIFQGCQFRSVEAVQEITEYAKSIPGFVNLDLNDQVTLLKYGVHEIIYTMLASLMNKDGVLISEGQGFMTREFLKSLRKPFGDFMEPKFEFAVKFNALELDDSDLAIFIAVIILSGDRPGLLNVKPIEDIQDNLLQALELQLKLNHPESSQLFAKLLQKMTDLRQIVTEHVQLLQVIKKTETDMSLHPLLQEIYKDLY
Sequence of Histamine H2 receptor (Homo sapiens) (P25021 whole entry): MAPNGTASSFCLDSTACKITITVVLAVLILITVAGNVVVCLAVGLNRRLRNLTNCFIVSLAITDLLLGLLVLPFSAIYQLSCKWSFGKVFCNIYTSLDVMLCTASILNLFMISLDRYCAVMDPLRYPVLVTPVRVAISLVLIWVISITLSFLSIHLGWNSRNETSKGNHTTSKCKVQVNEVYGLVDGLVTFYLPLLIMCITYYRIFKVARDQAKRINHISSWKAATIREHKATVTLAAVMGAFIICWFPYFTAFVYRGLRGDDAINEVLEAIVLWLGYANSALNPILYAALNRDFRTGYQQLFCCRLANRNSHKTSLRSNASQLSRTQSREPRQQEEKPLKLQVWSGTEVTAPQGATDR
Sequence of Calcitonin gene-related peptide type 1 receptor (Homo sapiens) (Q16602 whole entry): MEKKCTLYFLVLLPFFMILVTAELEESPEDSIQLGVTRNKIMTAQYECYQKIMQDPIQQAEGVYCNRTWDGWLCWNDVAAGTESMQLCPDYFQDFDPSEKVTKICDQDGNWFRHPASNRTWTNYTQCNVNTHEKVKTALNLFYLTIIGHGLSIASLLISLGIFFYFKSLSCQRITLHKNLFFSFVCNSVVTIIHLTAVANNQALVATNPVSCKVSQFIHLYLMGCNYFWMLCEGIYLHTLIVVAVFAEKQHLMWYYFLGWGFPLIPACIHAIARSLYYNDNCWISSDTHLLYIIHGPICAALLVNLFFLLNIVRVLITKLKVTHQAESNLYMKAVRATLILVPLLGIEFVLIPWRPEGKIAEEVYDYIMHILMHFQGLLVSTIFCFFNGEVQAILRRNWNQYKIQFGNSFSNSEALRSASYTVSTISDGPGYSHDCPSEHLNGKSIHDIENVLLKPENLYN
Sequence of Matrix metalloproteinase-9 (Homo sapiens) (P14780 whole entry): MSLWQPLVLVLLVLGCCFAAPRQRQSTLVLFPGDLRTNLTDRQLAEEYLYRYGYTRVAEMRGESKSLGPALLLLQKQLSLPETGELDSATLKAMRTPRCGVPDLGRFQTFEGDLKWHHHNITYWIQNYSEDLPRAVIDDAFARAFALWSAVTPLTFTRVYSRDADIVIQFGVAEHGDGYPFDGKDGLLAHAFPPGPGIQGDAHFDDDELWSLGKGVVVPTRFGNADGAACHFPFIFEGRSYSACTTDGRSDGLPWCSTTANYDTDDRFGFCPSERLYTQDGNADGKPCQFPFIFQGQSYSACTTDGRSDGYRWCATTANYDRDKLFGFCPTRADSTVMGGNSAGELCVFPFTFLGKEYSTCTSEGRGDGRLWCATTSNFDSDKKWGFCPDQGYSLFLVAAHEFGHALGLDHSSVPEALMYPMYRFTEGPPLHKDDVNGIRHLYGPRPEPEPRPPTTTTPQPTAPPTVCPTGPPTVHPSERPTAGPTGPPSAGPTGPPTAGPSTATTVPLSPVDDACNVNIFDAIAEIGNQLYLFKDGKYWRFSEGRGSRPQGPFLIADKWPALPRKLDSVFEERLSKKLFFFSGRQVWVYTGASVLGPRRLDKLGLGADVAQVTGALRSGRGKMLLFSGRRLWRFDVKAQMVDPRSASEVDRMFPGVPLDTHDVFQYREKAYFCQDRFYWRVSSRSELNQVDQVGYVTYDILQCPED
Sequence of Sodium-dependent dopamine transporter (Homo sapiens) (Q01959 whole entry): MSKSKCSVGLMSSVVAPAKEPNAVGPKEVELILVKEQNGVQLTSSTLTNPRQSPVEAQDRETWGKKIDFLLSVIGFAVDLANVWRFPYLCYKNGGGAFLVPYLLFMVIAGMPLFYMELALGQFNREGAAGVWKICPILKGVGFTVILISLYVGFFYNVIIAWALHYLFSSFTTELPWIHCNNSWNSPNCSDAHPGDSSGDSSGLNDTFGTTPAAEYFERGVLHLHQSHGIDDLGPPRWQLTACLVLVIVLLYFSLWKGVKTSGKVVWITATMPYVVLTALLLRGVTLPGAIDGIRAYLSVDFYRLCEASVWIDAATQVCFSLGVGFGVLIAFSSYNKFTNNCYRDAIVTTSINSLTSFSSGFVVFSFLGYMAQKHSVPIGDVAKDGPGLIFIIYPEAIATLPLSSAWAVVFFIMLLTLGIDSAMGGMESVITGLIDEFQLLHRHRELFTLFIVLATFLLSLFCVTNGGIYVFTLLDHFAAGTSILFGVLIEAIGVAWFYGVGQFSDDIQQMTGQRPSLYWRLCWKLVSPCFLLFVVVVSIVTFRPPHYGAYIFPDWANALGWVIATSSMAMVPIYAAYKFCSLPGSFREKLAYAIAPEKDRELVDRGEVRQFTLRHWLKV
Sequence of Neprilysin (Homo sapiens) (P08473 whole entry): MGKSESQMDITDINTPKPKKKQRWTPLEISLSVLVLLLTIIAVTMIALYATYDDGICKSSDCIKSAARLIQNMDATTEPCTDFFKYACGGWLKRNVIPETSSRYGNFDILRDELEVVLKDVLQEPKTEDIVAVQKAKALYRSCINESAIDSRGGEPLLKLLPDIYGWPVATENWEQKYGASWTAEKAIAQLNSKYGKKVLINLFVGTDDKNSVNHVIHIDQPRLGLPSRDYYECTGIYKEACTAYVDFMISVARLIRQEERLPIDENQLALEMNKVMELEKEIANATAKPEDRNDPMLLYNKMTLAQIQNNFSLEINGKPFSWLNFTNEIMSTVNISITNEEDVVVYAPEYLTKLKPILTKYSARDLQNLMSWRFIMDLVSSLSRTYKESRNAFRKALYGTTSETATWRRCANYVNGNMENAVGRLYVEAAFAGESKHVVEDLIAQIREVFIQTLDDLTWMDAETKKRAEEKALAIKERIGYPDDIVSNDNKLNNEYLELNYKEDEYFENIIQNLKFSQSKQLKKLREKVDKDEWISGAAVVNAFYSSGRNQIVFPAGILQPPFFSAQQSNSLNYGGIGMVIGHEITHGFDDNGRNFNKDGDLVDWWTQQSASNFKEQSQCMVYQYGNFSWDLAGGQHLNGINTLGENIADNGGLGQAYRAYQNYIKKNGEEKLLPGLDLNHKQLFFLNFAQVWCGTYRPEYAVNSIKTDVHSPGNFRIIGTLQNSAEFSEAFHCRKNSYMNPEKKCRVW
Sequence of Type-1 angiotensin II receptor (Homo sapiens) (P30556 whole entry): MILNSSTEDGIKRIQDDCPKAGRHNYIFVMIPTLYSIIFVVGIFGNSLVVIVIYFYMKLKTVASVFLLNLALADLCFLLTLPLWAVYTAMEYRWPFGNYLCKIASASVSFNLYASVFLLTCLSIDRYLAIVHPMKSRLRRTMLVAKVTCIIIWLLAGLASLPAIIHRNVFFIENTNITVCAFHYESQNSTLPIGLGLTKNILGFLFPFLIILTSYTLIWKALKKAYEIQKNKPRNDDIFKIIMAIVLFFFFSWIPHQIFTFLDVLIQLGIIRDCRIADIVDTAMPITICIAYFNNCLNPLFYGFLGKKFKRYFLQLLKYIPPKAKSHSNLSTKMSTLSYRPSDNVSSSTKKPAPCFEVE

Which results are given for CCOc1c(Cl)cc(C(=O)Nc2ccc(C(=O)O)c(C)c2)cc1OC(C)C?
Activity [1]: < 25%; Activity [2]: < 25%; Activity [3]: < 25%; Activity [4]: < 25%; Activity (Homo sapiens [5]): < 25%; Activity [6]: < 25%; Activity (Tryptase (Homo sapiens)): < 25%; Activity [7]: < 25%; Activity [8]: < 25%; Activity [9]: < 25%; Activity (Caspase-8 (Homo sapiens)): < 25%; Activity [10]: < 25%; activity at 10 µM (L-type calcium channel): ≤ 25%; Activity [11]: < 25%; Activity [12]: Not Active; Activity [13]: < 25%; Activity [14]: < 25%; Activity [15]: < 25%; Activity [16]: < 25%; Activity [17]: < 25%; Activity [18]: < 25%; Activity [19]: < 25%; Activity [20]: < 25%; Activity [21]: < 25%; Activity [22]: < 25%; Activity [23]: < 25%; Activity [24]: < 25%; Activity (Salmonella typhimurium): Non-Toxic; Activity [25]: < 25%; Activity [26]: < 25%; Activity [27]: < 25%; Activity [28]: < 25%; Activity (Homo sapiens [29]): < 25%; Activity [30]: < 25%; Activity [31]: < 25%; Activity [32]: < 25%
